Test results as given in ChEMBL document CHEMBL1131498, “Design, synthesis, and evaluation of the multidrug resistance-reversing activity of D-glucose mimetics of hapalosin” (J Med Chem, 1998).
Values after ≈ are worked out from the molar mass of the structure shown.

What was measured:
Conditions in all cases: Homo sapiens
HL-60 [1] = test: Inhibitory concentration against HL-60/ADR cells using MRP-mediated MDR assay using 2 nM vincristine which inhibits cell proliferation by 20% in the absence of particular cytotoxic drug; type: functional
How it was run: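 HL-60/ADR leukemia cells (MRP-expressing) exposed 48 h to varying compound concentrations alone, PBS replacing vincristine. Viability by MTS tetrazolium metabolism (CellTiter AQueous), % decrease vs controls. Triplicates, mean ± SD; approximate concentration (μg/mL) inhibiting proliferation by 20%.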

HL-60 [2] = test: Effective concentration against HL-60/ADR cells using MRP-mediated MDR assay using 2 nM vincristine which results in 50% of the cells being killed in the presence of particular cytotoxic drug.; type: functional, cell-based
How it was run: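 Human promyelocytic leukemia HL-60/ADR cells (MRP-expressing, no P-gp) given varying compound concentrations plus 2 nM vincristine for 48 h. Survival by MTS tetrazolium metabolism (CellTiter AQueous); % killed as decrease vs control cultures. Triplicates, mean ± SD; approximate concentration (μg/mL) giving 50% kill.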

MCF7 [3] = test: Inhibitory concentration against MCF-7/ADR cells using P-gp-mediated MDR assay using 25 nM actinomycin D which inhibit cells proliferation by 20% in the absence of particular cytotoxic drug; type: functional
How it was run: (§1)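 MCF-7/ADR cells (from NCI, RPMI 1640 + 10% FBS, 50 μg/mL gentamycin) seeded at ~15% confluency, 24 h attachment, then eight doses of compound alone (PBS in place of actinomycin D) for 48 h. Sulforhodamine B staining; % kill vs ethanol solvent controls. Triplicates, mean ± SD; approximate concentration (μg/mL) giving 20% growth inhibition.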

MCF7 [4] = test: Effective concentration against MCF-7/ADR cells using P-gp-mediated MDR assay using 25 nM actinomycin D which results in 50% of the cells being killed in the presence of particular cytotoxic drug.; type: functional, cell-based
How it was run: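 MCF-7/ADR cells (from NCI, grown in RPMI 1640 + 10% FBS, 50 μg/mL gentamycin) seeded at ~15% confluency, 24 h recovery, then eight doses of compound with 25 nM actinomycin D for 48 h. Survival by sulforhodamine B staining; % killed as decrease in binding vs ethanol solvent controls. Triplicates, mean ± SD; approximate concentration (μg/mL) giving 50% kill read from curves.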

MCF7 [5] = test: Inhibitory concentration against MCF-7/ADR cells using P-gp-mediated MDR assay using 25 nM actinomycin D which inhibits cell proliferation by 20% in the absence of particular cytotoxic drug; type: functional; how it was run: as §1

| SMILES | IC20 (HL-60 [1]) [µg/mL] | EC50 (HL-60 [2]) [µg/mL] | IC20 (MCF7 [3]) [µg/mL] | EC50 (MCF7 [4]) [µg/mL] | IC20 (MCF7 [5]) [µg/mL] |
| --- | --- | --- | --- | --- | --- |
| CCCCCCCO[C@@H]1[C@@H](OCc2ccccc2)[C@@H](OCc2ccccc2)O[C@H](CC(C)C)[C@H]1OC | > 20 | 18 | > 20 | > 20 | – |
| CCCCCCCO[C@@H]1[C@@H](O)[C@@H](OCc2ccccc2)O[C@H](CC(C)C)[C@H]1O | > 20 | 3.5 | 12 (≈ 30.4 µM) | 6 | – |
| CCCCCCCO[C@@H]1[C@@H](O)[C@@H](OCc2ccccc2)O[C@H](CC(C)C)[C@H]1OCc1ccc(OC)cc1 | > 20 | 1.8 | 12 (≈ 23.3 µM) | 4 | – |
| CCCCCCCO[C@@H]1[C@@H](OCc2ccccc2)[C@@H](OCc2ccccc2)O[C@@H]2CO[C@@H](c3ccc(OC)cc3)O[C@@H]12 | > 20 | 2.5 | > 20 | > 20 | – |
| CCCCCCCO[C@@H]1[C@@H](O)[C@@H](OCc2ccccc2)O[C@H](CC(C)C)[C@H]1OC | > 20 | 10 | 20 (≈ 49 µM) | 7 | – |
| CCCCCCCO[C@@H]1[C@@H](OCc2ccccc2)[C@@H](OCc2ccccc2)O[C@H](CC(C)C)[C@H]1OCc1ccc(OC)cc1 | > 20 | > 20 | > 20 | > 20 | – |
| CCCCCCCO[C@@H]1[C@@H](O)[C@@H](OCc2ccccc2)O[C@H](CO)[C@H]1O | > 20 | 10 | > 20 | > 20 | – |
| CCCCCCCO[C@@H]1[C@@H](OCc2ccccc2)[C@@H](OCc2ccccc2)O[C@H](C=C(C)C)[C@H]1OCc1ccc(OC)cc1 | > 20 | > 20 | > 20 | > 20 | – |
| CCCCCCCO[C@@H]1[C@@H](OCc2ccccc2)[C@@H](OCc2ccccc2)O[C@H](C=O)[C@H]1OCc1ccc(OC)cc1 | 1.8 (≈ 3.12 µM) | 1.5 | 5 (≈ 8.67 µM) | 4 | – |
| CCCCCCCO[C@@H]1[C@@H](OCc2ccccc2)[C@@H](OCc2ccccc2)O[C@H](CO)[C@H]1OCc1ccc(OC)cc1 | 6 (≈ 10.4 µM) | 1.7 | 6 (≈ 10.4 µM) | 3 | – |
| CCCCCCCO[C@@H]1[C@@H](O)[C@@H](OCc2ccccc2)O[C@@H]2CO[C@@H](c3ccc(OC)cc3)O[C@@H]12 | > 20 | 2.5 | 12 (≈ 24.7 µM) | 2.5 | – |
| CCCCCCCO[C@H]1[C@H](O)[C@@H](CC(C)C)O[C@H](OCc2ccccc2)[C@@H]1OCc1ccccc1 | > 20 | 2.5 | 10 (≈ 20.6 µM) | 6 | – |
| CCCCCCC[C@H]1OC(=O)C[C@@H](O)[C@H](Cc2ccccc2)N(C)C(=O)[C@H](C(C)C)OC(=O)[C@H]1C [HAPALOSIN] | 6 (≈ 12.3 µM) | 0.7 | – | 1 | 6 (≈ 12.3 µM) |
| COc1ccc(CCN(C)CCCC(C#N)(c2ccc(OC)c(OC)c2)C(C)C)cc1OC (stereo unspecified) [VERAPAMIL] | > 20 | 1.8 | > 20 | 1 | – |
